Rows were chosen to be rich in hits. Some 2.9% of all compounds tested hit in one or more screens of this group.
CHO-K1 Ca ag – nonselective activator or artifact in parental CHO-K1 cells. activation, % at 3 µM. Fluo-8 calcium fluorescence; scaled to maximal ATP response, vehicle zero. 360,000 compounds, 0.48% hits; in the data active = activation above about 15%;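 note: untransfected CHO-K1 host cells lacking M1 receptor as counterscreen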
OX1R antag-1 – antagonists of human orexin 1 receptor (OX1R) | inhibition, % at 6.6 µM | 330,000 compounds, 1.8% hits | O43613 | OX1R-expressing cells, FRET antagonist read-out; in the data active = inhibition mostly above about 38%, no sharp cut-off; inactive = mostly below about 40%;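 note: 0% = agonist challenge alone and 100% = reference antagonist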
Target sequence (O43613 whole entry, looked up): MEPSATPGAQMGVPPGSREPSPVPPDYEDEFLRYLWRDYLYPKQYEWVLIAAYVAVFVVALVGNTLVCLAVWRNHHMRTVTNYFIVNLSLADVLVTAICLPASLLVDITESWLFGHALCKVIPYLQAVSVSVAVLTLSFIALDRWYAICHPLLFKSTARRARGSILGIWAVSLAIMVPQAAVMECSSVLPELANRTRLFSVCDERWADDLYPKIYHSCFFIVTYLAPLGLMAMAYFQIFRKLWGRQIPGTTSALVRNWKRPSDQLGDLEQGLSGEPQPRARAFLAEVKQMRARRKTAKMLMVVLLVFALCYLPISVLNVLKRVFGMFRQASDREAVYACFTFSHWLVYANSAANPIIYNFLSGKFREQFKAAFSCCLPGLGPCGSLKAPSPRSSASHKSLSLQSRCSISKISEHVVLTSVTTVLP
OX1R antag-2 – antagonists of human orexin 1 receptor; inhibition, % at 5 µM; O43613; 330,000 compounds, 0.43% hits; AID 434989; CHO/OX1R cells, Fluo-8 calcium fluorescence, orexin A;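 active = inhibition above its plate's threshold, mean inhibition of all tested compounds on the plate plus 3 SD, cut at about 37% in these data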;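 note: 0% = orexin A challenge wells and 100% = SB-334867-A antagonist wells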
CHO-K1 Ca PAM – counter-screen for M1 PAMs: effect in parental CHO-K1 cells; ATP EC20, Fluo-8 calcium fluorescence; 0% at ATP EC20, 100% at ATP max; 360,000 compounds, 0.02% hits; activation, % at 3 µM; AID 602247;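 active = activation above the run cutoff, the mean activation of all test compounds plus 3 SD, cut at about 40% in these data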;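 note: peak over basal fluorescence ratio in a 140 s read after ATP addition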
CHO parental Ca – counter-screen: ATP calcium response change in parental CHO cells. parental CHO-K1, ATP-induced calcium, Fluo-8 fluorescence. inhibition, % at 5.6 µM. 330,000 compounds, 0.63% hits;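 active = inhibition above that plate's mean sample inhibition plus 3 SD, cut at about 26% in these data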;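 note: 0% = ATP-challenged DMSO wells and 100% = DMSO wells without ATP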
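Test system: untransfected parental CHO cell line. Compound: one dose, 5.6 µM nominal. Detection: intracellular calcium via Fluo-8 no-wash fluorescent dye. Measure: % inhibition. Benchmarks: ATP-challenged DMSO wells low, unchallenged DMSO wells high.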
CHO-K1 Ca antag – nonselective inhibitor or artifact in parental CHO-K1 cells | 360,000 compounds, 0.6% hits | AID 602250 | ATP-induced calcium, Fluo-8 fluorescence | inhibition, % at 3 µM;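 active = inhibition above a per-plate cutoff, the plate's mean sample inhibition plus 3 SD, cut at about 24% in these data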;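 note: 0% = DMSO plus EC80 ATP and 100% = DMSO alone without ATP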
OX1R Ca confirm – OX1R (human) antagonism, confirmed | shares compounds with OX1R antag-2 | CHO/OX1R cells, orexin A calcium Fluo-8 fluorescence | inhibition, % at 5 µM | 1,100 compounds, 38% hits | AID 492963; in the data active = inhibition above about 29%;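 note: 0% = agonist challenge alone and 100% = reference antagonist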
CHO Ca triplic – signal in parental CHO cells, OX1R antagonist counter-screen; shares compounds with OX1R antag-2; parental CHO-K1, ATP-induced calcium, Fluo-8 fluorescence; inhibition, % at 5.6 µM; 1,100 compounds, 9.3% hits;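 active = inhibition above a per-plate limit, the mean inhibition of that plate's test compounds plus 3 SD, cut at about 25% in these data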;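 note: 0% = ATP challenge with DMSO and 100% = DMSO without ATP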
* = called active by the depositor; · = no result shown.

SMILES	CHO-K1 Ca ag	OX1R antag-1	OX1R antag-2	CHO-K1 Ca PAM	CHO parental Ca	CHO-K1 Ca antag	OX1R Ca confirm	CHO Ca triplic
C[C@H]1[C@@H](OC(=O)CCC(=O)O)O[C@@H]2OC3(C)CC[C@H]4[C@H](C)CC[C@@H]1[C@@]24OO3	·	11.1	-3.8	·	-12.0	·	·	·
Cc1cc([N+](=O)[O-])ccc1N1C(=O)c2ccc(C(=O)Nc3ccccc3C(=O)O)cc2C1=O	1.2	13.2	-0.7	3.8	-2.4	-5.8	·	·
CC(C)C(=O)N1CCN(c2ccc(NC(=O)COc3ccccc3[N+](=O)[O-])cc2)CC1	12.6	50.9	27.8	-19.0	8.1	39.7*	27.2	3.8
COc1ccc2[nH]c(C(=O)O)c(CCN3C(=O)c4cccc([N+](=O)[O-])c4C3=O)c2c1	0.5	15.6	103.1*	19.6	9.1	-6.3	-5.9	-1.0
CCN(CC)C(=O)C1c2ccccc2Oc2ccccc21	27.3*	30.8	24.0	5.7	13.0	1.7	-6.7	-6.1
O=C(COC(=O)c1ccc(O)cc1)NC(=O)NCc1ccccc1	7.4	1.3	-0.1	8.2	-10.7	0.9	·	·
Cc1ccc(NC(=O)C(OC(=O)c2ccc(C=O)cc2)c2ccccc2)cc1Cl (stereo not drawn)	2.4	14.1	29.4	22.4	14.3	-8.6	31.9*	10.8
CC(C)NC(=O)c1ccc(COc2cc(Cl)ccc2Cl)o1	4.4	9.8	-27.0	3.3	-18.7	-16.9	·	·
OC1(c2ccc(Cl)c(Cl)c2)C[n+]2ccccc2N1Cc1ccccc1 (stereo not drawn)	0.0	8.8	-12.2	15.2	-24.3	-22.6	·	·
Cc1ccc(NC(=O)CCn2c(=O)c3cccn3c3ccccc32)c(C)c1	4.4	8.2	-29.6	10.6	-10.8	-10.3	·	·
Cc1ccnc(NC(=S)N2CCN(c3cccc(C(F)(F)F)c3)CC2)c1	4.7	9.0	-30.5	-8.4	-4.2	4.0	·	·
CCOC(=O)c1ccccc1OC(=O)CS(=O)c1ccccc1[N+](=O)[O-] (stereo not drawn)	1.5	67.5	-22.5	10.0	-7.0	-3.5	·	·
COc1ccc(C(=O)NNC(=S)NC(=O)c2ccco2)cc1	6.9	7.9	31.1	7.5	3.3	-4.5	6.5	18.9
Cc1ccc(O)c(NC(=O)c2noc3c2CCc2ccccc2-3)c1	0.2	66.6	30.7	-2.7	-15.2	1.5	20.6	3.7
COc1ccc(S(=O)(=O)N2CCC(C(=O)N[C@@H](C)C(=O)NC3CCCC3)CC2)cc1	1.2	2.2	7.2	23.2	5.6	-10.0	·	·
COc1cccc(S(=O)(=O)NCc2ccc(C(=O)Nc3cccc(Cl)c3)cc2)c1	5.1	51.5	45.3*	19.1	16.2	-1.5	-0.9	-1.3
Cc1ccc[n+](-c2nc([O-])sc2/C=N/Nc2ccc([N+](=O)[O-])cc2)c1	0.4	22.9	-12.7	-17.7	-14.7	-1.6	·	·
CCOc1ccc(N(CC(=O)N2CCOCC2)S(=O)(=O)c2ccc(SC)cc2)cc1	0.2	2.1	-30.2	13.4	-10.4	-16.4	·	·
CC(C)C(=O)N(c1cc2sc(=O)oc2c2ccccc12)S(=O)(=O)c1cccs1	4.1	37.7	67.7*	22.1	87.2*	-22.1	·	·
OC(CCc1ccncc1)COc1ccccc1 (stereo not drawn)	2.2	25.6	-10.1	15.3	-6.9	-8.0	·	·
CC(c1cccs1)N(Cc1ccco1)C(=O)Nc1ccc(Cl)c(Cl)c1 (stereo not drawn)	-0.5	21.5	43.8*	5.2	-2.0	-8.1	-23.0	-16.1
COc1cc(/C=C2\CCCc3c2nc2ccccc2c3C(=O)O)cc(OC)c1O	0.2	10.0	-13.1	12.1	-5.0	-10.1	·	·
COc1ccccc1OCC(=O)N/N=C1\CCCCc2ccccc21	3.5	11.6	-12.1	2.2	-17.4	-9.9	·	·
COc1cc(C[C@@H]2C(=O)OC[C@H]2Cc2ccc(OC)c(OC)c2)ccc1O	11.8	12.1	32.6	4.8	12.8	4.4	·	·
C=CCN(CC=C)S(=O)(=O)c1ccc(NC(=S)NC(=O)/C=C/c2cccc3ccccc23)cc1	0.5	8.4	-16.9	16.9	-16.7	-0.2	·	·
SMILES	CHO-K1 Ca ag	OX1R antag-1	OX1R antag-2	CHO-K1 Ca PAM	CHO parental Ca	CHO-K1 Ca antag	OX1R Ca confirm	CHO Ca triplic
Cc1cccc(OCC(=O)Nc2ccc(N3CCN(C(=O)c4ccco4)CC3)cc2)c1	16.1*	20.1	52.6*	-17.2	14.7	28.6*	49.7*	51.3*
CCCN(CC(=O)Nc1ccccc1OC)C(=O)Cn1c(=O)oc2ccccc21	3.0	·	·	7.8	·	-9.3	·	·
Cc1ccc(C2=N/C(=C\c3ccc(F)cc3)C(=O)N2)cc1	0.8	1.8	-40.7	19.1	-19.2	-21.5	·	·
N=c1c2c(-c3ccccc3)c(-c3ccccc3)n(Cc3ccco3)c2ncn1Cc1ccccc1	1.8	15.3	59.1*	14.2	-6.0	-4.6	43.2*	2.4
O=[N+]([O-])c1ccc(S(=O)(=O)Nc2ccc(-c3ccc(N4CCOCC4)nn3)cc2)cc1	3.6	27.2	-4.4	1.3	-5.7	-0.5	·	·
CCOc1cccc(-c2c(C(=O)N/N=C/c3c(F)cccc3Cl)nnn2-c2nonc2N)c1	3.0	16.8	33.7	10.9	-1.7	-9.4	35.0*	-0.6
O=C1c2ccccc2S(=O)(=O)c2cc(N3CCN(c4ccccc4)CC3)ccc21	·	16.7	-8.1	·	-9.4	·	·	·
C/C=C(\C)C(=O)OC1[C@H](OC(C)=O)C2(CO)C(CC1(C)C)C1=CCC3C4(C)CCC(O[C@@H]5O[C@H](C(=O)O)[C@@H](O[C@@H]6O[C@H](CO)[C@@H](O)[C@H](O)[C@H]6O)[C@H](O)[C@H]5O[C@H]5O[C@H](CO)[C@@H](O)[C@H](O)[C@H]5O)[C@](C)(CO)C4CCC3(C)[C@]1(C)C[C@H]2O (stereo partly drawn)	98.2*	·	·	-19.5	·	101.8*	·	·
Cc1ccccc1-n1nnnc1SCc1csc(-c2ccccc2)n1	1.8	53.5	31.4	12.6	6.3	2.6	19.1	-13.6
Cc1ccccc1C(=O)N=c1c(C#N)cc2c(=O)n3cccc(C)c3nc2n1Cc1ccco1	·	33.1	-25.7	·	-6.4	·	·	·
COC(=O)c1[nH]c2cc(OC)c(OC)cc2c1NC(=O)CN1C[C@H]2C[C@@H](C1)c1cccc(=O)n1C2	0.3	2.9	-11.1	-0.1	-7.2	-16.3	·	·
OCCN(CCO)c1ccc(C(c2ccccc2Cl)c2ccc(N(CCO)CCO)cc2Cl)c(Cl)c1	0.5	6.3	39.2	17.1	46.5*	-1.5	·	·
CCCn1c(N)c(C(=O)CSc2nnc(N)s2)c(=O)[nH]c1=O	0.8	-5.1	-18.0	17.6	6.9	-19.4	·	·
C=CCSc1nnc(-c2cc3c(s2)-c2ccccc2CC3)o1	2.2	55.4	33.5	13.1	0.0	-1.9	-1.0	-6.3
CC(C)N(Cc1nc(-c2ccccc2)no1)C(=O)COc1ccccc1	3.5	30.5	-28.1	16.0	-15.2	-0.7	·	·

Assay outcomes: PubChem, The Scripps Research Institute Molecular Screening Center
